Results from ChEMBL document CHEMBL1811786, “Identification of MK-5710 ((8aS)-8a-methyl-1,3-dioxo-2-[(1S,2R)-2-phenylcyclo- propyl]-N-(1-phenyl-1H-pyrazol-5-yl)hexahydro-imidazo[1,5-a]pyrazine-7(1H)-carboxamide), a potent smoothened antagonist for use in Hedgehog pathway dependent malignancies, part 2” (Bioorg Med Chem Lett, 2011).

Tests used:
[1] = Oral bioavailability in rat; type: ADME, organism-based; settings: in vivo
[2] = Volume of distribution at steady state in rat; type: ADME, organism-based; settings: in vivo, read-out: Vdss
[3] = tested on: Mus musculus; assay: Toxicity in mouse medulloblastoma allograft model assessed as adverse effects at 80 mg/kg, po qd for 3 weeks; type: organism-based; parameters: dose 80 mg/kg, route oral; settings: in vivo, 504 h
In short: (§1)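 Primary mouse medulloblastoma allograft, subcutaneous. Mice randomized when tumors averaged 400 mm³. Oral dosing for 3 weeks, bid at 40, 80, 120 or 160 mg/kg, or 80 mg/kg qd. Compound given as a suspension in 0.24% SDS/0.5% Methocel, with a BID vehicle control. Tumor volume tracked over days; body weight, physical signs and mortality monitored.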

[4] = Cmax in iv dosed dog; type: ADME, organism-based, Canis lupus familiaris; parameters: route intravenous; settings: in vivo
[5] = tested on: Mus musculus; assay: Toxicity in mouse medulloblastoma allograft model assessed as adverse effects at 160 mg/kg, po bid for 3 weeks; type: organism-based; parameters: dose 160 mg/kg, route oral; settings: in vivo, 504 h; in short: as §1
[6] = Half life in dog; type: ADME, organism-based, Canis lupus familiaris; settings: in vivo
[7] = tested on: Mus musculus; assay: Toxicity in mouse medulloblastoma allograft model assessed as adverse effects at 80 mg/kg, po bid for 3 weeks; type: organism-based; parameters: dose 80 mg/kg, route oral; settings: in vivo, 504 h; in short: as §1
[8] = Volume of distribution at steady state in dog; type: ADME, organism-based, Canis lupus familiaris; settings: in vivo, read-out: Vdss
[9] = molecular target: hERG (KCNH2) (Homo sapiens, UniProt Q12809); assay: Inhibition of human ERG at 30 uM
Chain of hERG (KCNH2) (Q12809 whole entry): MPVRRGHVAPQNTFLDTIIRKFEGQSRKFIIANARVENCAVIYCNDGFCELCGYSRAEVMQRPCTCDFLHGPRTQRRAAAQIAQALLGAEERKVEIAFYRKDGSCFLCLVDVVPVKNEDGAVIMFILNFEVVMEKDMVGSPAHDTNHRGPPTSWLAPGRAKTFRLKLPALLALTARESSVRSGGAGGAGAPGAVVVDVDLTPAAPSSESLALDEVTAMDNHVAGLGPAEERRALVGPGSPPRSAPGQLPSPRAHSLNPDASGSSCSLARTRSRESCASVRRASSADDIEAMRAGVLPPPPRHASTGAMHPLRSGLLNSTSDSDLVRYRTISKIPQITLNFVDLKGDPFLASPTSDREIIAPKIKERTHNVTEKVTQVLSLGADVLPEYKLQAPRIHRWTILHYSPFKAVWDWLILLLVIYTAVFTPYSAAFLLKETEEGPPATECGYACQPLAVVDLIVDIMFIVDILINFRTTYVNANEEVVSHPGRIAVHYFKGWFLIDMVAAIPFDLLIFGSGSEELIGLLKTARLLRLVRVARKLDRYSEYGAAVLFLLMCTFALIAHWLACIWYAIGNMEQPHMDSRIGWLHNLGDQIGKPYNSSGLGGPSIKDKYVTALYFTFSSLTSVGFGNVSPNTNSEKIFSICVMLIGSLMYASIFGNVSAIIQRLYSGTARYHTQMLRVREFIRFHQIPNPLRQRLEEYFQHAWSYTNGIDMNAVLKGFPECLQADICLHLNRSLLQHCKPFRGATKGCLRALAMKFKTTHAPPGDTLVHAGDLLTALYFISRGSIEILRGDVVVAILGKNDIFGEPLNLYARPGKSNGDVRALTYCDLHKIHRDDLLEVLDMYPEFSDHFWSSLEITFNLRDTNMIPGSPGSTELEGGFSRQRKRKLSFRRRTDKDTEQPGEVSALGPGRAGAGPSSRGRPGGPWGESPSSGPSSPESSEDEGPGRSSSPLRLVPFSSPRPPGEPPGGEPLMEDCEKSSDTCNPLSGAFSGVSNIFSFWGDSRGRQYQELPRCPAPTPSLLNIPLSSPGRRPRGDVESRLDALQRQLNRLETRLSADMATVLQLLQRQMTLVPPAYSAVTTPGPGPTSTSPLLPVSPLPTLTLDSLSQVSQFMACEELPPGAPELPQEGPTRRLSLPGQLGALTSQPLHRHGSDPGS

[10] = tested on: Mus musculus; assay: Inhibition of Shh pathway in mouse medulloblastoma allograft model assessed as reduction in tumor Gli-1 mRNA expression at 80 mg/kg, po administered as single dose measured after 8 hrs; type: functional
In short: (§2)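 Tumor-bearing medulloblastoma mice given a single oral 80 mg/kg dose. Tumor biopsies taken at timepoints up to 24 h; Hh-pathway inhibition measured as reduction of Gli-1 mRNA.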

[11] = tested on: Mus musculus; assay: Inhibition of Shh pathway in mouse medulloblastoma allograft model assessed as reduction in tumor Gli-1 mRNA expression at 80 mg/kg, po administered as single dose measured after 4 hrs; type: functional; in short: as §2
[12] = Inhibition of Voltage-gated sodium channel at 30 uM
[13] = organism: Rattus norvegicus; assay: Clearance in rat; type: ADME, organism-based; settings: in vivo
[14] = Oral bioavailability in dog; type: ADME, organism-based, Canis lupus familiaris; settings: in vivo
[15] = molecular target: Cytochrome P450 3A4 (Homo sapiens, UniProt P08684); assay: Inhibition of CYP3A4; type: ADME
Chain of Cytochrome P450 3A4 (P08684 whole entry): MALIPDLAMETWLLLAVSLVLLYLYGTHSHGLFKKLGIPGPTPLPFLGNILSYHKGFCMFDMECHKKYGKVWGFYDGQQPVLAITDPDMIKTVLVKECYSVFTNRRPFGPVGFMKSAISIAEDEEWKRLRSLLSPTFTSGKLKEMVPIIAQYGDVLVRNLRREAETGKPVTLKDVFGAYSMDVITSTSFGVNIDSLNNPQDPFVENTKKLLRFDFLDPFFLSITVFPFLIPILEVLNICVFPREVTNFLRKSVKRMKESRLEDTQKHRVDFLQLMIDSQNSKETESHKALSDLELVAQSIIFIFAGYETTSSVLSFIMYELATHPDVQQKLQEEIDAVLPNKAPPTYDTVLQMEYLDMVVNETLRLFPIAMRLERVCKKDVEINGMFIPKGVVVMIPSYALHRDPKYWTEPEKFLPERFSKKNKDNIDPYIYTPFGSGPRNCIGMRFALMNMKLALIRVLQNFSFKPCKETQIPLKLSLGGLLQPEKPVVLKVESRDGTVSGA

[16] = Half life in rat; type: ADME, organism-based; settings: in vivo
[17] = tested on: Canis familiaris; assay: Toxicity in iv dosed vagotomized dog assessed as change in hemodynamic parameters; type: organism-based, Canis lupus familiaris; settings: in vivo
[18] = molecular target: T1, Protein smoothened (Homo sapiens, UniProt Q99835); assay: Displacement of BODIPY-cyclopamine from human Smo expressed in HEK293 cells in presence of 2% fetal calf serum; type: cell-based
T1 sequence (Q99835 whole entry): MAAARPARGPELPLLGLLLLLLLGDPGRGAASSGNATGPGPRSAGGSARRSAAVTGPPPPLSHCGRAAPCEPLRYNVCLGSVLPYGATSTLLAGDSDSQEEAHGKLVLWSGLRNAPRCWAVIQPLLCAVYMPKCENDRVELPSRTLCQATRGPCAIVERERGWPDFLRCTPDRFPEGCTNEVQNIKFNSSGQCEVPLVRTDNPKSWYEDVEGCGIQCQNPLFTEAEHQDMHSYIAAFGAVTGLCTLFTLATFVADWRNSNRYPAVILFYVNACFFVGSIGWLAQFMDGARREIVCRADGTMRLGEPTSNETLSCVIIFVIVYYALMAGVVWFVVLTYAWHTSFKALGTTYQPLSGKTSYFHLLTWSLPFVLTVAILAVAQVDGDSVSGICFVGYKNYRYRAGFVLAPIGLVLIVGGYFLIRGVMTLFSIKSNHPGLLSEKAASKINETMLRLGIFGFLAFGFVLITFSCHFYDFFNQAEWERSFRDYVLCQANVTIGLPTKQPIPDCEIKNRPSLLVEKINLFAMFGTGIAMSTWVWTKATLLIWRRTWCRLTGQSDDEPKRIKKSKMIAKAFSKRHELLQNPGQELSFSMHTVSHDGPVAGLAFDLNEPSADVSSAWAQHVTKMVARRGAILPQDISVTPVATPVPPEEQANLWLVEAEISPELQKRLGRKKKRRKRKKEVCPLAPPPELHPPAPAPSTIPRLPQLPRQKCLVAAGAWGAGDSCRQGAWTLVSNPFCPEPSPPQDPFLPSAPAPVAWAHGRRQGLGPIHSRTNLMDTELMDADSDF
In short: (§3)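 Competition binding: displacement of fluorescently labeled bodipy-cyclopamine from recombinant human Smo expressed in HEK-293 cells. Run in 2% fetal calf serum and, separately, in 20% normal human serum. IC50 values are means of at least five experiments.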

[19] = molecular target: Cytochrome P450 2C9 (Homo sapiens, UniProt P11712); assay: Inhibition of CYP2C9; type: ADME
Chain of Cytochrome P450 2C9 (P11712 whole entry): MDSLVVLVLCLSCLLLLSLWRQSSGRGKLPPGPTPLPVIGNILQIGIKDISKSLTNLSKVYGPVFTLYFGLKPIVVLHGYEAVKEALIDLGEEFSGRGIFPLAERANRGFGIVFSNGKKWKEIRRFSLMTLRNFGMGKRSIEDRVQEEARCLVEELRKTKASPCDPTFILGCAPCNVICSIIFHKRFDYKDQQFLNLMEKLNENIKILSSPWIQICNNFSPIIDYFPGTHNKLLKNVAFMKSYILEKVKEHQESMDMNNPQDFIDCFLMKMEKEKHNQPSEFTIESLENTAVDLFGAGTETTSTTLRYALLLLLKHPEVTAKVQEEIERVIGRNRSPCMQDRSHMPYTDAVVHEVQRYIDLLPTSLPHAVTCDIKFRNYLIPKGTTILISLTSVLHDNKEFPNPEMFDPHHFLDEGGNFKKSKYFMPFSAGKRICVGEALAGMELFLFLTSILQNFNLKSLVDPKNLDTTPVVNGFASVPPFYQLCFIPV

[20] = tested on: Mus musculus; assay: Toxicity in mouse medulloblastoma allograft model assessed as adverse effects at 120 mg/kg, po bid for 3 weeks; type: organism-based; parameters: dose 120 mg/kg, route oral; settings: in vivo, 504 h; in short: as §1
[21] = tested on: Mus musculus; assay: Inhibition of Shh pathway in mouse medulloblastoma allograft model assessed as reduction in tumor Gli-1 mRNA expression at 80 mg/kg, po administered as single dose; type: functional, organism-based; parameters: dose 80 mg/kg; settings: TDE = time-dependent effect; in short: as §2
[22] = tested on: Mus musculus; assay: Toxicity in mouse medulloblastoma allograft model assessed as adverse effects at 40 mg/kg, po bid for 3 weeks; type: organism-based; parameters: dose 40 mg/kg, route oral; settings: in vivo, 504 h; in short: as §1
[23] = tested on: Canis familiaris; assay: Toxicity in iv dosed vagotomized dog assessed as change in cardiovascular parameters; type: organism-based, Canis lupus familiaris, Heart; settings: in vivo
[24] = organism: Canis familiaris; assay: Clearance in dog; type: ADME, organism-based, Canis lupus familiaris; settings: in vivo
[25] = molecular target: Cytochrome P450 2D6 (Homo sapiens, UniProt P10635); assay: Inhibition of CYP2D6; type: ADME
Chain of Cytochrome P450 2D6 (P10635 whole entry): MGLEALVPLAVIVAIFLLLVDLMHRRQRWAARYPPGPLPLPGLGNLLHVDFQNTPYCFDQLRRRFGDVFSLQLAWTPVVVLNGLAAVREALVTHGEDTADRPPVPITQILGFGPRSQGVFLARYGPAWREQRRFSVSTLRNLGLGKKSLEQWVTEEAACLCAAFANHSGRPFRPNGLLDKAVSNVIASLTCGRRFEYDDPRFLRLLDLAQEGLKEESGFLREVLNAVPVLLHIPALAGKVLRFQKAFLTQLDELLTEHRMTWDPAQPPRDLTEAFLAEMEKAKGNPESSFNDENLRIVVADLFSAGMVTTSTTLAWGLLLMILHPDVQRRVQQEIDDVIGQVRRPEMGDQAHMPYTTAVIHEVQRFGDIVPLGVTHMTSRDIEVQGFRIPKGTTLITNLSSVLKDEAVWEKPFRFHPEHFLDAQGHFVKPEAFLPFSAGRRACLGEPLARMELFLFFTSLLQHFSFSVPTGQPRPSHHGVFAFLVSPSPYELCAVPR

[26] = molecular target: T1, Protein smoothened; assay: Displacement of BODIPY-cyclopamine from human Smo expressed in HEK293 cells in presence of 20% normal human serum; type: cell-based; in short: as §3
[27] = tested on: Mus musculus; assay: Inhibition of Shh pathway in mouse medulloblastoma allograft model assessed as reduction in tumor Gli-1 mRNA expression at 80 mg/kg, po administered as single dose measured after 6 hrs; type: functional; in short: as §2

With `C[C@@]12CN(C(=O)Nc3ccnn3-c3ccccc3)CCN1C(=O)N([C@H]1C[C@@H]1c1ccccc1)C2=O` as the compound, how does the bioavailability [1] read?
The bioavailability was 40%.

What about the Vd [2] of the same compound?
The Vd was 2.9 L/kg.

What about the Activity [3] of the same compound?
The Activity was “Non-toxic”.

What about the Cmax [4] of the same compound?
Its Cmax is 16 µM.

And the Activity [5]?
The Activity was “Non-toxic”.

And the half-life [6]?
The half-life was 1.1 h.

What about the Activity [7] of the same compound?
Its Activity is “Non-toxic”.

And the Vd [8]?
The Vd was 2 L/kg.

What about the inhibition at 30 µM [9] of the same compound?
Its inhibition at 30 µM is 27%.

And the inhibition in vivo at 80 mg/kg [10]?
The inhibition in vivo at 80 mg/kg was over 85%.

And the inhibition in vivo at 80 mg/kg [11]?
Its inhibition in vivo at 80 mg/kg is 77%.

What about the inhibition [12] of the same compound?
Its inhibition is 45%.

What about the clearance [13] of the same compound?
The clearance was 22 mL/min/kg.

And the bioavailability [14]?
The bioavailability was 52%.

What about the IC50 [15] of the same compound?
Its IC50 is over 40 µM.

And the half-life [16]?
The half-life was 5.1 h.

What about the Activity [17] of the same compound?
Its Activity is “Non-toxic”.

And the IC50 [18]?
Its IC50 is 0.013 µM.

What about the IC50 [19] of the same compound?
The IC50 was over 40 µM.

What about the Activity [20] of the same compound?
Its Activity is “Non-toxic”.

And the inhibition [21]?
Its inhibition is “tde”.

And the Activity [22]?
The Activity was “Non-toxic”.

What about the Activity [23] of the same compound?
Its Activity is “Non-toxic”.

What about the clearance [24] of the same compound?
The clearance was 22 mL/min/kg.

What about the IC50 [25] of the same compound?
The IC50 was over 40 µM.

What about the IC50 [26] of the same compound?
The IC50 was 0.022 µM.

What about the inhibition in vivo at 80 mg/kg [27] of the same compound?
The inhibition in vivo at 80 mg/kg was over 85%.
